ChEMBL document CHEMBL1146182, “Synthesis and cytotoxic evaluation of combretafurans, potential scaffolds for dual-action antitumoral agents” (J Med Chem, 2006)
Activity calls are given as the source filed them. The calls are words filed in the database; no cut-off is given here.

Columns and labels:
Tubulin (Homo sapiens) [1] = molecular target: T1, Tubulin (Homo sapiens) (UniProt P68371+Q9H4B7+P0DPH7+P68366+Q13509+Q71U36+P04350+Q3ZCM7+P07437+P68363+Q9BQE3+Q6PEY2+Q13885+Q9BVA1+Q9BUF5); assay: Inhibition of tubulin polymerization; format: protein-complex assay
Summary of the method: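 Whole-cell (in vivo) tubulin polymerization assay in neuroblastoma cells. Cells are incubated overnight with a high inhibitor concentration. Proteins are then extracted in the presence of paclitaxel so that the tubulin polymerization state is frozen at extraction.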

SH-SY5Y [2] = assay: Cytotoxicity against SHSY5Y cell line by MTT assay; format: functional, cell-based; conditions: Homo sapiens
SH-SY5Y [3] = assay: Cell cycle arrest in SHSY5Y cells by accumulation at S phase after 24 hrs; format: functional, Homo sapiens
SH-SY5Y [4] = assay: Cell cycle arrest in SHSY5Y cells by accumulation at S phase after 12 hrs; format: functional, Homo sapiens
SH-SY5Y [5] = assay: Cell cycle arrest in SHSY5Y cells by accumulation at S phase after 4 hrs; format: functional, Homo sapiens
SH-SY5Y [6] = assay: Cell cycle arrest in SHSY5Y cells by accumulation at G1 phase after 24 hrs; format: functional, Homo sapiens
SH-SY5Y [7] = assay: Cell cycle arrest in SHSY5Y cells by accumulation at G2 phase after 12 hrs; format: functional, Homo sapiens
SH-SY5Y [8] = assay: Cell cycle arrest in SHSY5Y cells by accumulation at G1 phase after 4 hrs; format: functional, Homo sapiens
SH-SY5Y [9] = assay: Cell cycle arrest in SHSY5Y cells by accumulation at G2 phase after 8 hrs; format: functional, Homo sapiens
SH-SY5Y [10] = assay: Cell cycle arrest in SHSY5Y cells by accumulation at G2 phase after 24 hrs; format: functional, Homo sapiens
Tubulin (Homo sapiens) [11] = molecular target: T1, Tubulin (Homo sapiens); assay: Induction of tubulin depolymerization at 35.8 nM after 24 hrs; format: protein-complex assay
SH-SY5Y [12] = assay: Cell cycle arrest in SHSY5Y cells by accumulation at G1 phase after 12 hrs; format: functional, Homo sapiens
SH-SY5Y [13] = assay: Cell cycle arrest in SHSY5Y cells by accumulation at G2 phase after 4 hrs; format: functional, Homo sapiens
SH-SY5Y [14] = assay: Cell cycle arrest in SHSY5Y cells by accumulation at G1 phase after 8 hrs; format: functional, Homo sapiens
SH-SY5Y [15] = assay: Cell cycle arrest in SHSY5Y cells by accumulation at S phase after 8 hrs; format: functional, Homo sapiens
Tubulin (Homo sapiens) [16] = molecular target: T1, Tubulin (Homo sapiens); assay: Induction of tubulin depolymerization at 231 nM after 24 hrs; format: protein-complex assay
SH-SY5Y [17] = assay: Cytotoxicity against SHSY5Y cell line upto 1 uM by MTT assay; format: functional, cell-based; conditions: Homo sapiens
Tubulin (Homo sapiens) [18] = molecular target: T1, Tubulin (Homo sapiens); assay: Induction of tubulin depolymerization at 2.9 nM after 24 hrs; format: protein-complex assay

Row | Structure (SMILES) | Activity (Tubulin (Homo sapiens) [1]) | IC50 (SH-SY5Y [2]) | Activity (SH-SY5Y [3]) | Activity (SH-SY5Y [4]) | Activity (SH-SY5Y [5]) | Activity (SH-SY5Y [6]) | Activity (SH-SY5Y [7]) | Activity (SH-SY5Y [8]) | Activity (SH-SY5Y [9]) | Activity (SH-SY5Y [10]) | Activity (Tubulin (Homo sapiens) [11]) | Activity (SH-SY5Y [12]) | Activity (SH-SY5Y [13]) | Activity (SH-SY5Y [14]) | Activity (SH-SY5Y [15]) | Activity (Tubulin (Homo sapiens) [16]) | Activity (SH-SY5Y [17]) | Activity (Tubulin (Homo sapiens) [18])
1 | COc1ccc(-c2cocc2-c2cc(OC)c(OC)c(OC)c2)cc1N | Active | 5.1 nM |  |  |  |  |  |  |  |  |  |  |  |  |  |  |  | 
2 | COc1ccc(-c2coc(C=O)c2-c2cc(OC)c(OC)c(OC)c2)cc1 | Active | 35.8 nM | 78% | 39% | 54% | 58% | 55% | 53% | 25% | 81% | inactive | 50% | 41% | 74% | 46% |  |  | 
3 | COc1ccc(-c2c(-c3cc(OC)c(OC)c(OC)c3)coc2C=O)cc1 | Active | 231 nM | 29% | 79% | 54% | 77% | 82% | 32% | 23% | 25% |  | 42% | 62% | 93% | 84% | Active |  | 
4 | COc1ccc(-c2cocc2-c2cc(OC)c(OC)c(OC)c2)cc1[N+](=O)[O-] | Active | 245 nM |  |  |  |  |  |  |  |  |  |  |  |  |  |  |  | 
5 | COc1ccc(-c2c(-c3cc(OC)c(OC)c(OC)c3)coc2/C=N/NC(=O)CCCC(=O)O)cc1 | Active | 1670 nM |  |  |  |  |  |  |  |  |  |  |  |  |  |  |  | 
6 | COc1ccc(-c2cocc2-c2cc(OC)c(OC)c(OC)c2)cc1 |  | 39 nM |  |  |  |  |  |  |  |  |  |  |  |  |  |  |  | 
7 | COc1ccc(/C=C\c2cc(OC)c(OC)c(OC)c2)cc1O [COMBRETASTATIN A4] | Active | 1.6 nM | 83% | 83% | 49% | 25% | 52% | 69% | 55% | 92% |  | 64% | 82% | 66% | 79% |  |  | 
8 | COc1cc(-c2cocc2-c2ccc3c(c2)OCO3)cc(OC)c1OC | Active |  |  |  |  |  |  |  |  |  |  |  |  |  |  |  | inactive | 
9 | COc1ccc(-c2cocc2-c2cc(OC)c(OC)c(OC)c2)cc1O | Active | 2.9 nM | 85% | 43% | 53% | 70% | 38% | 33% | 55% | 45% |  | 47% | 33% | 87% | 58% |  |  | Active
